# In ChEMBL document CHEMBL4732088, “Identification and optimization of piperlongumine analogues as potential antioxidant and anti-inflammatory agents via activation of Nrf2” (Eur J Med Chem, 2021):
# Active and inactive are the calls of the source. No cut-off for these calls is given here.
# What was measured:
# [1] = test system: PC-12; assay: Protection against 6-OHDA-induced mitochondrial dysfunction in rat PC12 cells assessed as change in mitochondrial membrane potential loss at 10 uM pretreated with compound followed by 6-OHDA addition by JC-1 staining based flow cytometry (reference value: 26.8 %); assay type: functional
# Summary of the method: (§1)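 Mitochondrial membrane potential in PC12 cells pretreated with compound (5, 10, 20 μM), then exposed to H₂O₂ (200 μM) or 6-OHDA (150 μM). JC-1 staining, red-to-green fluorescence shift read by flow cytometry. Mean ± SD, n = 3.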
# [2] = molecular target: T1, Nuclear factor erythroid 2-related factor 2 (Rattus norvegicus) (UniProt O54968); assay: Activation of Nrf2 in rat PC12 cells assessed as increase in HO-1 protein level at 20 uM after 12 hrs by Western blot analysis; assay type: cell-based; details: PC-12, filed as activator
# T1 sequence (whole entry): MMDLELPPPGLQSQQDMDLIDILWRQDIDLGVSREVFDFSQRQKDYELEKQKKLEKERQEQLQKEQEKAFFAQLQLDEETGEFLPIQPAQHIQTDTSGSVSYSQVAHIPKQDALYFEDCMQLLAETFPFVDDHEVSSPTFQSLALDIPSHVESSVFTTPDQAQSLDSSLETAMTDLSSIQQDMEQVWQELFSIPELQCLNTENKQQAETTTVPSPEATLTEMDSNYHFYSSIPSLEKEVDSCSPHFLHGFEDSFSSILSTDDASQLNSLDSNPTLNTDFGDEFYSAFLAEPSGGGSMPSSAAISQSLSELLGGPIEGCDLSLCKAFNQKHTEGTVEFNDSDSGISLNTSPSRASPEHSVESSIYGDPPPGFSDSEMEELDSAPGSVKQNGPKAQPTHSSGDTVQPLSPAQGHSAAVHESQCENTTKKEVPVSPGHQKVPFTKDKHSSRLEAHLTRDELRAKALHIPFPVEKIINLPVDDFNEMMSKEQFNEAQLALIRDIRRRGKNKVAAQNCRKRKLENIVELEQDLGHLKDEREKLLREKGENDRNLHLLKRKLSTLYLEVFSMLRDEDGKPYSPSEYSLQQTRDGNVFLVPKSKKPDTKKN
# [3] = molecular target: T1, Nuclear factor erythroid 2-related factor 2 (Rattus norvegicus); assay: Activation of Nrf2 in rat PC12 cells assessed as increase in GCLM protein level at 20 uM after 12 hrs by Western blot analysis; assay type: cell-based; details: PC-12, filed as activator
# [4] = test system: PC-12; assay: Prevention of H2O2-induced calcium overload in rat PC12 cells assessed as reduction in intracellular free calcium by measuring mean fluorescence intensity at 5 uM pretreated with compound followed by H2O2 addition measured after 24 hrs by Fluo-3AM based fluorescence assay (reference value: 17791.36%); assay type: functional
# [5] = molecular target: T1, Nuclear factor erythroid 2-related factor 2 (Rattus norvegicus); assay: Activation of Nrf2 in rat PC12 cells assessed as increase in GCLC protein level at 20 uM after 24 hrs by Western blot analysis; assay type: cell-based; details: PC-12, filed as activator
# [6] = test system: PC-12; assay: Protection against H2O2-induced oxidative damage in rat PC12 cells assessed as intracellular ROS level by measuring mean fluorescence intensity at 5 uM pretreated with compound followed by H2O2 stimulation by DCFH-DA staining based flow cytometry (reference value: 233032.55); assay type: functional
# [7] = test system: PC-12; assay: Protection against 6-OHDA-induced apoptosis in rat PC12 cells assessed as late apoptotic cells at 5 uM incubated for 24 hrs by annexin V FITC/propidium iodide staining based flow cytometry (reference value: 7.6 %); assay type: functional
# [8] = test system: PC-12; assay: Protection against H2O2-induced mitochondrial dysfunction in rat PC12 cells assessed as change in mitochondrial membrane potential at 5 uM pretreated with compound followed by H2O2 addition by JC-1 staining based flow cytometry (reference value: 78.7 %); assay type: functional; summary of the method: as §1
# [9] = molecular target: T1, Nuclear factor erythroid 2-related factor 2 (Rattus norvegicus); assay: Activation of Nrf2 in rat PC12 cells assessed as increase in Nrf2 protein level at 20 uM after 3 hrs by Western blot analysis; assay type: cell-based; details: PC-12, filed as activator
# [10] = test system: PC-12; assay: Protection against H2O2-induced oxidative damage in rat PC12 cells assessed as intracellular ROS level by measuring mean fluorescence intensity at 20 uM pretreated with compound followed by H2O2 stimulation by DCFH-DA staining based flow cytometry (reference value: 233032.55); assay type: functional
# [11] = test system: PC-12; assay: Protection against H2O2-induced mitochondrial dysfunction in rat PC12 cells assessed as change in mitochondrial membrane potential at 20 uM pretreated with compound followed by H2O2 addition by JC-1 staining based flow cytometry (reference value: 78.7 %); assay type: functional; summary of the method: as §1
# [12] = test system: PC-12; assay: Neuroprotective activity against 6-OHDA-induced apoptosis in rat PC12 cells assessed as reduction in apoptotic nuclei at 5 to 20 uM pretreated with compound followed by Hoechst 33342 staining based fluorescence microscopy analysis; details: dose 5-20 µM
# [13] = test system: PC-12; assay: Protection against H2O2-induced apoptosis in rat PC12 cells assessed as viable cells at 20 uM incubated for 24 hrs by annexin V FITC/propidium iodide staining based flow cytometry (reference value: 79.3 %); assay type: functional; details: read-out: Activity
# [14] = molecular target: T2, Nuclear factor erythroid 2-related factor 2 (Mus musculus) (UniProt Q60795); assay: Activation of Nrf2 in mouse BV2 cells assessed as upregulation of TrxR1 protein expression after 24 hrs by Western blot analysis; assay type: cell-based; details: BV-2, filed as activator, dose 5-20 µM
# T2 sequence (whole entry): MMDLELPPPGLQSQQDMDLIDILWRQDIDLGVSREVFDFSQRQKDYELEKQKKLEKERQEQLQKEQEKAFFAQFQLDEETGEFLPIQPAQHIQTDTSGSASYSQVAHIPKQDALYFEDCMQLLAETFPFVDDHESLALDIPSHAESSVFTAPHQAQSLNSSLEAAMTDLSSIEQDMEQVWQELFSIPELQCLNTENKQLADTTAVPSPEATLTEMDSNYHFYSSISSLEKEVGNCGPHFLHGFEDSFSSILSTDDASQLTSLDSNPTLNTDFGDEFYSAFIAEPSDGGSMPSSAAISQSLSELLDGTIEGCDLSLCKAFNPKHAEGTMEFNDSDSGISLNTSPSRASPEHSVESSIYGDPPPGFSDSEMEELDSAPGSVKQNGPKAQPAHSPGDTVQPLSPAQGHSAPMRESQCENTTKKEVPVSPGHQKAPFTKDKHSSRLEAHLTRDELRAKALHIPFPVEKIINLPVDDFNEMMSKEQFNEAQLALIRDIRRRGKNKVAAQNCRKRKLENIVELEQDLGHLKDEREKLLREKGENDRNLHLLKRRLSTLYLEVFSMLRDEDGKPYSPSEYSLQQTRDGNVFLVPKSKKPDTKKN
# Summary of the method: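 BV2 microglia exposed to compound for 24 h over a concentration series; Nrf2, NQO1, HO-1, TrxR1, GCLM and GCLC protein levels read by Western blot.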
# [15] = molecular target: T1, Nuclear factor erythroid 2-related factor 2 (Rattus norvegicus); assay: Activation of Nrf2 in rat PC12 cells assessed as increase in GCLC protein level after 24 hrs by Western blot analysis; assay type: cell-based; details: PC-12, filed as activator, dose 5-20 µM
# Summary of the method: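 PC12 cells treated with compound for 24 h at rising concentrations; NQO1, HO-1, TrxR1, GCLM, GCLC protein detected by Western blot.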
# [16] = test system: PC-12; assay: Neuroprotective activity against 6-OHDA-induced cell death in rat PC12 cells assessed as cell viability at 20 uM preincubated for 30 mins in presence of brusatol […] and measured after 24 hrs by MTT assay; assay type: functional, cell-based; details: time 24.5 hrs
smiles,measurement,setting,value
CCN(C)C(=O)N1CCN(C(=O)/C=C/c2ccc(F)cc2)C1=O,Activity,[1],16.3%
same,Activity,[2],Active
same,Activity,[3],Active
same,Flu intensity,[4],8721.73
same,Activity,[5],Active
same,Flu intensity,[6],205329.36
same,Activity,[7],6.4%
same,Activity,[8],86.7%
same,Activity,[9],Active
same,Flu intensity,[10],130822.7
same,Activity,[11],92.8%
same,Activity,[12],Active
same,viability at 20 µM,[13],93.7%
same,Activity,[14],Dose-dependent effect
same,Activity,[15],Dose-dependent effect
same,Activity,[16],inactive
